Assay results from different studies.
Cell line: HepG2
Effect on: cell growth or viability

SMILES	technique	tested at	time	quantity	value
CCOC(=O)c1cn(CC)c2cc(N3CCC(Cc4ccccc4)CC3)c(F)cc2c1=O	ATP luminescence		48 h	EC50	> 40 µM
COc1cccc(NC(=O)CN2C(=O)/C(=C/C3CC3)SC2=S)c1	MTT	10 µM		inhibition	12.1%
COc1ccc(NC(=O)c2c(Nc3ccccc3)sc(C#N)c2NC(=O)CNc2ccccc2)cc1	SRB	0.1 µM	48 h	viability	82.4%
COc1cccc(NC(=O)CN2C(=O)/C(=C/c3ccc(F)cc3)SC2=S)c1	MTT	10 µM		inhibition	10.2%
COc1cc2ncnc(Nc3ccc(F)c(Cl)c3)c2cc1NC(=O)N/N=C/c1cccn1CCN1CCN(C)CC1	MTT		72 h	IC50	0.22 µM
O=C(CN1C(=O)/C(=C/c2cccc(Cl)c2)SC1=S)Nc1ccccc1	MTT	10 µM		inhibition	10%
CCOc1ccc(-c2nc3ccc(C)cc3[nH]2)cc1	MTT		48 h	IC50	27.4 µM
COc1ccc(NC(=O)c2c(Nc3ccccc3)sc(C(=O)NN=Cc3ccc(OC)c(O)c3)c2NC(C)=O)cc1	SRB	10 µM	48 h	viability	31.6%
CCn1cc(-c2nc(C)no2)c(=O)c2cc(F)c(N3CCC(F)(F)CC3)cc21	ATP luminescence		48 h	EC50	> 40 µM
CCOc1cc(-c2nc3ccc(C)cc3[nH]2)ccc1O	MTT		48 h	IC50	77.1 µM
Cc1cc(Nc2ccc(C(=O)N/N=C/c3ccc(C)s3)cc2)c2cccc(O)c2n1	MTT	20 µM		inhibition	46.3%
Cc1ccc2nc(-c3ccc([N+](=O)[O-])cc3)[nH]c2c1	MTT		48 h	IC50	18.6 µM
Cc1ccc(-c2cc(-c3ccc4oc(=O)cc(C)c4c3O)nc(N)n2)cc1	MTT	128 µg/mL	72 h	inhibition	27%
COc1ccccc1/C=C1\SC(=S)N(CC(=O)Nc2ccccc2)C1=O	MTT	10 µM		inhibition	25.6%
Cc1cc(=O)oc2ccc(-c3cc(-c4ccc(Cl)cc4)nc(N)n3)c(O)c12	MTT	128 µg/mL	72 h	inhibition	87%
COc1ccc(NC(=O)c2c(Nc3ccccc3)sc(C(=O)NN=Cc3ccc(Br)cc3)c2NC(C)=O)cc1	SRB	1 µM	48 h	viability	85.2%
Cc1ccc2nc(-c3c(F)cccc3Cl)[nH]c2c1	MTT		48 h	IC50	> 100 µM
COc1ccc(-c2cc(-c3ccc4oc(=O)cc(C)c4c3O)nc(N)n2)cc1	MTT	2 µg/mL	72 h	inhibition	0%
CCCC1CCN(c2cc3c(cc2F)c(=O)c(-c2nc(C)no2)cn3CC)CC1	ATP luminescence		48 h	EC50	> 40 µM
O=C(CN1C(=O)/C(=C/c2ccc([N+](=O)[O-])cc2)SC1=S)Nc1ccccc1	MTT	10 µM		inhibition	22.6%
COc1ccc(NC(=O)c2c(Nc3ccccc3)sc(C#N)c2NC(=O)CNc2ccc([N+](=O)[O-])cc2)cc1	SRB	1 nM	48 h	viability	100%
CCOC(=O)c1ccc(-n2c(C)cc(/C=C/c3ccc(OC)cc3)c(C#N)c2=O)cc1	MTT	100 µM	24 h	viability	47.4%
Cc1cc(Nc2ccc(C(=O)N/N=C/c3ccncc3)cc2)c2cccc(O)c2n1	MTT	20 µM		inhibition	47.7%
CN1CCN(CCn2cccc2/C=N/NC(=O)Nc2cc3c(Nc4ccc(F)c(Cl)c4)ncnc3cc2O[C@H]2CCOC2)CC1	MTT		72 h	IC50	0.15 µM

SMILES	technique	tested at	time	quantity	value
COc1ccc(NC(=O)c2c(Nc3ccccc3)sc(C(=O)NN=Cc3ccc(C)cc3)c2NC(C)=O)cc1	SRB	100 µM	48 h	viability	57.3%
Cc1cc(=O)oc2ccc(-c3cc(-c4ccccc4)nc(N)n3)c(O)c12	MTT	32 µg/mL	72 h	inhibition	5%
CCn1cc(-c2nc(C)no2)c(=O)c2cc(F)c(N3CCC(C)CC3)cc21	ATP luminescence		48 h	EC50	> 40 µM
c1ccc2[nH]c(-c3ccc4c(c3)OCO4)nc2c1	MTT		48 h	IC50	> 100 µM
CC(=O)Nc1cccc(-n2c(=O)n(C3CC3)c(=O)c3c(Nc4ccc(I)cc4F)n(C)c(=O)c(C)c32)c1	resazurin	50 nM	72 h	viability	43.3%
CCOC(=O)c1ccc(-n2c(C)cc(/C=C/c3ccc(OCC)cc3)c(C#N)c2=O)cc1	MTT	1.56 µM	24 h	viability	100%
COc1ccc(NC(=O)c2c(Nc3ccccc3)sc(C#N)c2NC(=O)CNc2ccc(Cl)cc2)cc1	SRB	1 µM	48 h	viability	45.3%
CCN(CC)CCCn1cccc1/C=N/NC(=O)Nc1cc2c(Nc3ccc(F)c(Cl)c3)ncnc2cc1O[C@H]1CCOC1	MTT		72 h	IC50	0.71 µM
O=C(CN1C(=O)/C(=C/c2ccco2)SC1=S)Nc1ccccc1	MTT	10 µM		inhibition	18.6%
CCOC(=O)c1ccc(-n2c(-c3ccc(C)cc3)cc(-c3ccc(O)cc3)c(C#N)c2=O)cc1	MTT	50 µM	24 h	viability	25.6%
CCOc1ccc(-c2nc3ccccc3n2Cc2ccccc2)cc1	MTT			IC50	33.8 µM
COc1ccc(NC(=O)c2c(Nc3ccccc3)sc(C#N)c2NC(=O)CNc2ccc(O)cc2)cc1	SRB	10 µM	48 h	viability	61.6%
CC(C)(CO)Cn1nc(-c2ccc3nc(OCC(F)(F)F)ccc3c2)c2c(N)ncnc21				GI50	> 10 µM
COc1ccc(NC(=O)c2c(Nc3ccccc3)sc(C(=O)NN=Cc3cc(OC)c(OC)c(OC)c3)c2NC(C)=O)cc1	SRB	1 nM	48 h	viability	97.3%
COc1ccc(-c2nc3ccc(C)cc3[nH]2)cc1OC	MTT		48 h	IC50	43.6 µM
Cc1cc(=O)oc2ccc(-c3cc(-c4ccc(Br)cc4)nc(N)n3)c(O)c12	MTT	32 µg/mL	72 h	inhibition	8%
CCn1cc(-c2nc(C)no2)c(=O)c2cc(F)c(N3CCCC3)cc21	ATP luminescence		48 h	EC50	> 40 µM
CCOC(=O)c1ccc(-n2c(N)c(C#N)c(CC#N)c(C#N)c2=O)cc1	MTT	12.5 µM	24 h	viability	63.6%
CCOc1cc(-c2nc3ccccc3[nH]2)ccc1O	MTT		48 h	IC50	42.5 µM
CCOC(=O)c1ccc(N2C(N)=C(C#N)C3(C(=O)Nc4ccccc43)C(C#N)=C2O)cc1 (centres unmarked)	MTT	6.25 µM	24 h	viability	61.3%
Cc1cc(=O)oc2ccc(-c3cc(-c4cccs4)nc(N)n3)c(O)c12	MTT	8 µg/mL	72 h	inhibition	0%
O=C(CN1C(=O)/C(=C/c2ccc(F)cc2)SC1=S)Nc1ccccc1	MTT	10 µM		inhibition	6.59%
CCOC(=O)c1ccc(NC(=O)C2=C3C(=Nc4ccccc43)NC2=O)cc1	MTT	100 µM	24 h	viability	35.6%
